According to ChEMBL document CHEMBL3745600, “2-Amino-thiophene derivatives present antileishmanial activity mediated by apoptosis and immunomodulation in vitro” (Eur J Med Chem, 2015):
Values after ≈ are worked out from the molar mass of the structure shown. Active and inactive are the calls of the source. The rule behind the calls is not given here.

Experiments:
[1] = Toxicity in human RBC assessed as induction of hemolytic activity after 1 hr by spectrometer analysis; format: cell-based, Erythrocyte; details: red blood cells (RBC)
Summary of the method: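 A 5% suspension of human erythrocytes in PBS was mixed 4:1 with serial compound dilutions and incubated 1 h at 37°C. The reaction was stopped with PBS (pH 7.2) and spun 10 min at 1000 x g, and supernatant absorbance was read at 540 nm. Haemolysis was expressed relative to a drug-free blank and to water-induced total lysis. HC50 was obtained by probit regression.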

[2] = Cytotoxicity against Swiss mouse peritoneal macrophages after 24 hrs by MTT assay; format: cell-based, Peritoneal macrophage cell
Summary of the method: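 Macrophages were collected from Swiss mice 5 days after thioglycollate (3%) elicitation. About 1 x 10^6 cells per well were incubated in RPMI 1640 with 10% heat-inactivated FBS and compound for 24 h at 37°C, 5% CO₂. MTT was added for 4 h, followed by 10% SDS, and absorbance was read at 540 nm. CC50 was obtained by probit regression.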

Leishmania amazonensis [3] = test: Antileishmanial activity against axenic amastigotes of Leishmania amazonensis IFLA/BR/67/PH8 after 24 hrs by MTT assay; details: IFLA/BR/67/PH8, 24 h
Leishmania amazonensis [4] = test: Antileishmanial activity against promastigotes of Leishmania amazonensis IFLA/BR/67/PH8 after 72 hrs by Neubauer haemocytometer counting; details: IFLA/BR/67/PH8, 72 h
[5] = Selectivity index, ratio of HC50 for human RBC to IC50 for promastigotes of Leishmania amazonensis IFLA/BR/67/PH8
Summary of the method: (§1)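 Promastigote values came from haemocytometer counts after 72 h at 25°C. Axenic amastigote values came from MTT readings after 24 h at 32°C, using amastigotes differentiated at pH 4.6. All 50% values were obtained by probit regression.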

[6] = Selectivity index, ratio of HC50 for human RBC to IC50 for axenic amastigotes of Leishmania amazonensis IFLA/BR/67/PH8; summary of the method: as §1
[7] = Selectivity index, ratio of CC50 for Swiss mouse peritoneal macrophages to IC50 for promastigotes of Leishmania amazonensis IFLA/BR/67/PH8; format: functional; summary of the method: as §1
[8] = Selectivity index, ratio of CC50 for Swiss mouse peritoneal macrophages to EC50 for axenic amastigotes of Leishmania amazonensis IFLA/BR/67/PH8; summary of the method: as §1
Leishmania amazonensis [9] = test: Antileishmanial activity against promastigotes of Leishmania amazonensis IFLA/BR/67/PH8 assessed as viable cells using Annexin-V staining at 4 times IC50 after 4 hrs by flow cytometry (reference value: 77%); format: functional
Leishmania amazonensis [10] = test: Antileishmanial activity against axenic amastigotes of Leishmania amazonensis IFLA/BR/67/PH8 infected in Swiss mouse peritoneal macrophages assessed as reduction of survival rate after 72 hrs by light microscopy analysis; format: functional, organism-based
Summary of the method: (§2)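 Peritoneal macrophages were plated on glass coverslips at 1 x 10^6 cells/mL in supplemented RPMI 1640 and allowed to adhere for 2 h at 34°C, 5% CO₂. They were infected for 3 h with stationary-phase promastigotes at 10 parasites per macrophage, washed with PBS, then exposed to compound for 24 or 72 h. Coverslips were fixed and Panoptic-stained, and 300 macrophages per coverslip were counted by light microscopy. EC50 was derived by probit regression.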

Leishmania amazonensis [11] = test: Antileishmanial activity against promastigotes of Leishmania amazonensis IFLA/BR/67/PH8 assessed as induction of necrosis using Annexin-V-FITC/PI staining at 2 times IC50 after 4 hrs by flow cytometry (reference value: 2.6%); format: functional
Leishmania amazonensis [12] = test: Antileishmanial activity against promastigotes of Leishmania amazonensis IFLA/BR/67/PH8 assessed as induction of early apoptosis using Annexin-V staining at IC50 after 4 hrs by flow cytometry (reference value: 8.3%); format: functional
Leishmania amazonensis [13] = test: Antileishmanial activity against promastigotes of Leishmania amazonensis IFLA/BR/67/PH8 assessed as induction of DNA fragmentation at IC50 after 24 hrs by agarose gel electrophoresis; format: functional, organism-based
Summary of the method: (§3)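 Genomic DNA was extracted with phenol/chloroform and run on agarose with GelRed (1:500) for 1 h at […]. Fragmentation was viewed under UV as a qualitative read-out.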

Leishmania amazonensis [14] = test: Antileishmanial activity against promastigotes of Leishmania amazonensis IFLA/BR/67/PH8 assessed as induction of late apoptosis using Annexin-V/PI staining at 2 times IC50 after 4 hrs by flow cytometry (reference value: 12.05%); format: functional
Leishmania amazonensis [15] = test: Antileishmanial activity against promastigotes of Leishmania amazonensis IFLA/BR/67/PH8 assessed as induction of late apoptosis using Annexin-V/PI staining at 4 times IC50 after 4 hrs by flow cytometry (reference value: 12.05%); format: functional
Leishmania amazonensis [16] = test: Antileishmanial activity against promastigotes of Leishmania amazonensis IFLA/BR/67/PH8 assessed as viable cells using Annexin-V staining at IC50 after 4 hrs by flow cytometry (reference value: 77%); format: functional
Leishmania amazonensis [17] = test: Antileishmanial activity against promastigotes of Leishmania amazonensis IFLA/BR/67/PH8 assessed as induction of early apoptosis using Annexin-V staining at 2 times IC50 after 4 hrs by flow cytometry (reference value: 8.3%); format: functional
Leishmania amazonensis [18] = test: Antileishmanial activity against promastigotes of Leishmania amazonensis IFLA/BR/67/PH8 assessed as induction of early apoptosis using Annexin-V staining at 4 times IC50 after 4 hrs by flow cytometry (reference value: 8.3%); format: functional
Leishmania amazonensis [19] = test: Antileishmanial activity against promastigotes of Leishmania amazonensis IFLA/BR/67/PH8 assessed as viable cells using Annexin-V staining at 2 times IC50 after 4 hrs by flow cytometry (reference value: 77%); format: functional
Leishmania amazonensis [20] = test: Antileishmanial activity against promastigotes of Leishmania amazonensis IFLA/BR/67/PH8 assessed as induction of necrosis using Annexin-V-FITC/PI staining at IC50 after 4 hrs by flow cytometry (reference value: 2.6%); format: functional
Leishmania amazonensis [21] = test: Antileishmanial activity against promastigotes of Leishmania amazonensis IFLA/BR/67/PH8 assessed as induction of late apoptosis using Annexin-V/PI staining at IC50 after 4 hrs by flow cytometry (reference value: 12.05%); format: functional
Leishmania amazonensis [22] = test: Antileishmanial activity against promastigotes of Leishmania amazonensis IFLA/BR/67/PH8 assessed as induction of necrosis using Annexin-V-FITC/PI staining at 4 times IC50 after 4 hrs by flow cytometry (reference value: 2.6%); format: functional
Leishmania amazonensis [23] = test: Antileishmanial activity against promastigotes of Leishmania amazonensis IFLA/BR/67/PH8 assessed as induction of DNA fragmentation at 1 to 4 times IC50 after 24 hrs by agarose gel electrophoresis; format: functional, organism-based; summary of the method: as §3
[24] = system: Peritoneal macrophage cell; test: Immunomodulatory activity in Swiss mouse peritoneal macrophages infected with promastigotes form of Leishmania amazonensis IFLA/BR/67/PH8 assessed as increase of TNFalpha production at 6.25 to 25 uM after 72 hrs by sandwich ELISA; format: functional, cell-based
Summary of the method: (§4)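 Supernatants came from infected macrophages treated for 72 h at 37°C, 5% CO₂. TNF-α, IL-12 and IL-10 were measured by sandwich ELISA at 450 nm against murine recombinant cytokine standards. NO was estimated as nitrite by the Griess reaction at 540 nm against a sodium nitrite standard. LPS (10 mg/L) served as positive control. Three experiments were run in triplicate.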

Leishmania amazonensis [25] = test: Antileishmanial activity against axenic amastigotes of Leishmania amazonensis IFLA/BR/67/PH8 infected in Swiss mouse peritoneal macrophages assessed as reduction of survival rate after 24 hrs by light microscopy analysis; format: functional, organism-based; summary of the method: as §2
[26] = system: Peritoneal macrophage cell; test: Immunomodulatory activity in Swiss mouse peritoneal macrophages infected with promastigotes form of Leishmania amazonensis IFLA/BR/67/PH8 assessed as increase of IL-10 production at 6.25 to 25 uM after 72 hrs by sandwich ELISA; format: functional, cell-based; summary of the method: as §4
[27] = system: Peritoneal macrophage cell; test: Immunomodulatory activity in Swiss mouse peritoneal macrophages infected with promastigotes form of Leishmania amazonensis IFLA/BR/67/PH8 assessed as increase of IL-12 production at 6.25 to 25 uM after 72 hrs by sandwich ELISA; format: functional, cell-based; summary of the method: as §4

Row | Structure (SMILES) | IC50 (Leishmania amazonensis [4]) [µM] | HC50 at 1 h [1] [µM] | CC50 at 24 h [2] [µM] | EC50 (Leishmania amazonensis [3]) [µM] | Selectivity Index [5] | Selectivity Index [6] | Ratio CC50/IC50 [7] | Ratio CC50/EC50 [8] | other results
1 | N#Cc1c(/N=C/c2cccs2)sc2c1CCCCC2 | 189 | > 800 | 722 | 192 | > 4.22 | > 4.16 | 3.81 | 3.75 | 
2 | C[C@@H]1[C@H](O)[C@@H](C)/C=C/C=C/C=C/C=C/C=C/C=C/C=C/[C@H](O[C@@H]2O[C@H](C)[C@@H](O)[C@H](N)[C@@H]2O)C[C@@H]2O[C@](O)(C[C@@H](O)C[C@@H](O)[C@H](O)CC[C@@H](O)C[C@@H](O)CC(=O)O[C@H]1C)C[C@H](O)[C@H]2C(=O)O [AMPHOTERICIN B] | 0.17 | 11.6 | 0.18 | 0.23 | 68.2 | 50.4 | 1.05 | 0.78 | Activity (Leishmania amazonensis [9]): 38.8%; EC50 (Leishmania amazonensis [10]; IFLA/BR/67/PH8, 72 h): 169 µg/mL (≈ 183 µM); Activity (Leishmania amazonensis [11]): 5.2%; Activity (Leishmania amazonensis [12]): 6%; Activity (Leishmania amazonensis [13]): Active; Activity (Leishmania amazonensis [14]): 38.8%; Activity (Leishmania amazonensis [15]): 42.2%; Activity (Leishmania amazonensis [16]): 67.2%; Activity (Leishmania amazonensis [17]): 10.4%; Activity (Leishmania amazonensis [18]): 10.3%; Activity (Leishmania amazonensis [19]): 45.5%; Activity (Leishmania amazonensis [20]): 2.8%; Activity (Leishmania amazonensis [21]): 23.8%; Activity (Leishmania amazonensis [22]): 8.6%
3 | COc1ccc(Br)c(/C=N/c2sc3c(c2C#N)CCCC3)c1 | 88 | > 800 | 211 | 167 | > 9.1 | > 4.78 | 2.4 | 1.26 | 
4 | N#Cc1c(/N=C/c2ccccc2)sc2c1CCCC2 | 61.5 | 682 | 141 | 124 | 11.1 | 5.4 | 2.29 | 1.13 | 
5 | N#Cc1c(/N=C/c2ccc3ncccc3c2)sc2c1CCCCC2 | 165 | 716 | 438 | 132 | 4.35 | 5.41 | 2.66 | 3.31 | 

The remaining compounds from weak to strong by IC50 (Leishmania amazonensis [4]), led by results:

Row | IC50 (Leishmania amazonensis [4]) [µM] | Structure (SMILES) | HC50 at 1 h [1] [µM] | CC50 at 24 h [2] [µM] | EC50 (Leishmania amazonensis [3]) [µM] | Selectivity Index [5] | Selectivity Index [6] | Ratio CC50/IC50 [7] | Ratio CC50/EC50 [8] | other results
6 | 187 | N#Cc1c(/N=C/c2ccc([N+](=O)[O-])cc2)sc2c1CCCC2 | > 800 | 229 | 213 | > 4.27 | > 3.76 | 1.22 | 1.07 | 
7 | 139 | N#Cc1c(/N=C/c2cccs2)sc2c1CCC2 | > 800 | 540 | 211 | > 5.73 | > 3.79 | 3.87 | 2.56 | 
8 | 49.1 | N#Cc1c(/N=C/c2ccc3ncccc3c2)sc2c1CCC2 | 625 | 196 | 103 | 12.7 | 6 | 3.99 | 1.9 | 
9 | 3.65 | N#Cc1c(/N=C/c2cc3cc(Br)ccc3[nH]2)sc2c1CCCCC2 | > 800 | 32 | 20.1 | > 219 | > 39.8 | 8.77 | 1.59 | Activity (Leishmania amazonensis [23]): Active; Activity [24]: Active; Activity (Leishmania amazonensis [9]): 15.3%; Activity (Leishmania amazonensis [10]): Dose-dependent effect; Activity (Leishmania amazonensis [11]): 22.7%; Activity (Leishmania amazonensis [12]): 4.8%; Activity (Leishmania amazonensis [14]): 27.3%; Activity (Leishmania amazonensis [15]): 27.1%; Activity (Leishmania amazonensis [25]): Dose-dependent effect; Activity (Leishmania amazonensis [16]): 79.9%; Activity [26]: inactive; Activity (Leishmania amazonensis [17]): 5.6%; Activity (Leishmania amazonensis [18]): 4.3%; Activity (Leishmania amazonensis [19]): 44.3%; Activity (Leishmania amazonensis [20]): 6.1%; Activity [27]: Active; Activity (Leishmania amazonensis [21]): 9.06%; Activity (Leishmania amazonensis [22]): 53.2%
